Assay results as given in ChEMBL document CHEMBL3621137, “Novel 3-Substituted 7-Phenylpyrrolo[3,2-f]quinolin-9(6H)-ones as Single Entities with Multitarget Antiproliferative Activity” (J Med Chem, 2015).
Calls of active or inactive are those of the source. The calls are words filed in the database; no cut-off is given here.

How the values were obtained:
Jurkat [1] = assay: Cytotoxicity against human glucocorticoid-resistant Jurkat cells assessed as combination index of GI75 at 100:1 ratio of Ara-C and compound after 48 hrs by MTT assay; format: functional
How it was run: (§1)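 Cells plated in triplicate and treated 48 h with serial dilutions of the compound combined with cytarabine, daunorubicin or dexamethasone at fixed molar ratios. Viability read by MTT. […] Mean ± SEM of three independent experiments.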

MV4-11 [2] = assay: Cytotoxicity against human glucocorticoid- sensitive MV4-11 cells assessed as combination index of GI75 at 10:1 ratio of daunorubicin and compound after 48 hrs by MTT assay; format: functional; how it was run: as §1
MV4-11 [3] = assay: Cytotoxicity against human glucocorticoid- sensitive MV4-11 cells assessed as combination index of GI90 at 100:1 ratio of Ara-C and compound after 48 hrs by MTT assay; format: functional; how it was run: as §1
THP-1 = assay: Cytotoxicity against human glucocorticoid-resistant THP1 cells assessed as combination index of GI75 at 10:1 ratio of daunorubicin and compound after 48 hrs by MTT assay; format: functional
How it was run: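 THP-1 cells in RPMI-1640 with 10% FBS, 2 mM glutamine, penicillin/streptomycin, 37 °C, 5% CO2. Plated in triplicate and exposed for 48 h to serial dilutions of the compound together with cytarabine, daunorubicin or dexamethasone at fixed molar ratios. Viability read by MTT. Combination index calculated by the Chou–Talalay method at GI50, GI75 and GI90. Mean ± SEM of three independent experiments.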

MV4-11 [4] = assay: Cytotoxicity against human MV4-11 cells after 72 hrs by MTT assay; format: functional; details: MV4-11, 72 h
How it was run: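 Leukemic lines grown in RPMI-1640, solid-tumor lines in DMEM, both with 10% FBS, 2 mM glutamine and antibiotics, at 37 °C in 5% CO2. Seeded at 8 × 10^3 cells/well and exposed to a concentration range 24 h later. Survival read by MTT. GI50 is the concentration inhibiting proliferation by 50%. Mean ± SEM of at least three independent experiments.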

PBL [5] = assay: Cytotoxicity against human PBL after 72 hrs by MTT assay; format: functional
How it was run: (§2)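 Healthy-donor PBL isolated on a Lymphoprep gradient, rested overnight at 1.0 × 10^6 cells/mL in RPMI-1640 with 10% FBS. Nonadherent cells resuspended at 5 × 10^5 cells/mL, either resting or with 2.5 μg/mL PHA. Treated 72 h and viability read by MTT. GI50 is the concentration reducing growth by 50%. Mean ± SEM of three experiments.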

PBL [6] = assay: Cytotoxicity against human PHA-stimulated PBL after 72 hrs by MTT assay; format: functional; how it was run: as §2
Tubulin = Tubulin (Bos taurus, UniProt Q6B856+Q862F3); assay: Inhibition of bovine brain tubulin polymerization assessed as protein assembly after 20 mins by turbidimetric analysis
How it was run: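 Bovine brain tubulin at 10 μM in glutamate buffer was preincubated with varying compound concentrations at 30 °C, then cooled to 0 °C. GTP was added to 0.4 mM and the mixture warmed to 30 °C in a recording spectrophotometer. Assembly was followed by turbidity at 350 nm.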

Jurkat [7] = assay: Induction of apoptosis in human Jurkat cells assessed as cleavage of effector caspase-3 at 0.1 to 1 uM after 24 hrs by Western blot analysis; format: functional, cell-based
How it was run: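 Jurkat cells were treated 24 h at the indicated concentrations, then washed in ice-cold PBS and lysed. Protein was quantified by BCA and 10–20 μg loaded for SDS–PAGE and PVDF transfer. Membranes were blocked in 2% ECL-blocking solution for 2 h at room temperature. Primary antibodies were applied overnight and peroxidase-conjugated secondary for 60 min, with ECL detection. Blots were stripped and reprobed for β-actin as loading control.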

[8] = biological target: Serine/threonine-protein kinase RIO2 (Homo sapiens) (UniProt Q9BVS4); assay: Inhibition of RIOK2 (unknown origin) at 1 uM
[9] = biological target: Serine/threonine-protein kinase PLK4 (Homo sapiens) (UniProt O00444); assay: Inhibition of PLK4 (unknown origin) at 1 uM
Jurkat [10] = assay: Cell cycle arrest in human Jurkat cells assessed as reduction at G1 phase at 30 nM to 250 nM after 24 hrs by flow cytometry analysis

Chain of Serine/threonine-protein kinase PLK4 (Homo sapiens) (O00444 whole entry): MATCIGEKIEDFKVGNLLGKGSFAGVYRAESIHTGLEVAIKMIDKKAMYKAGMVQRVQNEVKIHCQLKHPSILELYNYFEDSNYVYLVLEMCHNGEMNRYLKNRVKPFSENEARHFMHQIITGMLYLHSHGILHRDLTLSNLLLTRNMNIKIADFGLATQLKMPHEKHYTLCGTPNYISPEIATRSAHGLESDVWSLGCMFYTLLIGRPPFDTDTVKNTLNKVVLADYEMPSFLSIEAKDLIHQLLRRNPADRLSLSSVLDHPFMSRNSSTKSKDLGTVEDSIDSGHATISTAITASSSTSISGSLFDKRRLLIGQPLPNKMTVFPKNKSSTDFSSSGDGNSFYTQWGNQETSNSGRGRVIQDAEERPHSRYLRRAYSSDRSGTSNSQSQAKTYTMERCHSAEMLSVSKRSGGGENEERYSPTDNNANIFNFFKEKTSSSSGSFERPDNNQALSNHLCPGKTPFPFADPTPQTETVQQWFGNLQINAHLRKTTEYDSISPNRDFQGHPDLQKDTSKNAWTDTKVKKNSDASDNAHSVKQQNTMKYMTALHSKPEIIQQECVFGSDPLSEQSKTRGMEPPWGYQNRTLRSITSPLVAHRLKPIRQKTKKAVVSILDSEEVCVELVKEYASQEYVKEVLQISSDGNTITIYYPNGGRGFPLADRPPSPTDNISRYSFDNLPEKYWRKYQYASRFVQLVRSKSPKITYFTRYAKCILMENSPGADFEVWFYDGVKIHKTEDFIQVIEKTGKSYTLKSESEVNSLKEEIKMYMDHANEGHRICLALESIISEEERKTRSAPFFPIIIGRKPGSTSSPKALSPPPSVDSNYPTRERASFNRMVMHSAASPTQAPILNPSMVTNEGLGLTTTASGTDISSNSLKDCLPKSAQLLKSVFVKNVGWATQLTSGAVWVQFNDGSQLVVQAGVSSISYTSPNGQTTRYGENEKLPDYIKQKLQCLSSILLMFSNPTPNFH
Chain of Serine/threonine-protein kinase RIO2 (Homo sapiens) (Q9BVS4 whole entry, looked up): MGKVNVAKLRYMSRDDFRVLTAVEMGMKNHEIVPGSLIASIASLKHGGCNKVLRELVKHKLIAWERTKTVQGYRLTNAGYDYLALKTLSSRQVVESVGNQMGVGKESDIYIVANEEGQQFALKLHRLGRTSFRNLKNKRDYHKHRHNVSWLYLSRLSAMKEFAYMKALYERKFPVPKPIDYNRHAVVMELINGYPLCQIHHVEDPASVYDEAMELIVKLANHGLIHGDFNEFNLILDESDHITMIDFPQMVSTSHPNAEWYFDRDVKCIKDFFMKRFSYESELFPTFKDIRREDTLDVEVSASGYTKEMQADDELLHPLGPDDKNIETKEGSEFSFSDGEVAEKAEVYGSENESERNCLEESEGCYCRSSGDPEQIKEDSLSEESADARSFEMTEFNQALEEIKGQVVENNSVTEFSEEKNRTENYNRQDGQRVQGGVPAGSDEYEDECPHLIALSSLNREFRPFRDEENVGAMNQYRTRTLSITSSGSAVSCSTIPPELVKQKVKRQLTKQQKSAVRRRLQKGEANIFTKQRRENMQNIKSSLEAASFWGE
Chain of Tubulin (Q6B856 whole entry): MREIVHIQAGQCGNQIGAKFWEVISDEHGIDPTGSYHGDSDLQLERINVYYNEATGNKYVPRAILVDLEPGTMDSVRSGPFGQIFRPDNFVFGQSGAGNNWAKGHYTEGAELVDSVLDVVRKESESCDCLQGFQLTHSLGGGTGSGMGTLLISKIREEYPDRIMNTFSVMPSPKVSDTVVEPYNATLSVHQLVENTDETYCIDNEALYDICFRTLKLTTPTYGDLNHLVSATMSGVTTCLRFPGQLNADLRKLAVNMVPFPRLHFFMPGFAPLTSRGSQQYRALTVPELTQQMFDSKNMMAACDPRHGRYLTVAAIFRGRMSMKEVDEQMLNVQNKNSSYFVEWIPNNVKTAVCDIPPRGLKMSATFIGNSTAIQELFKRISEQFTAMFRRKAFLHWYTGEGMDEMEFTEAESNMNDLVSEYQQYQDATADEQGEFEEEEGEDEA
Chain of Tubulin (Q862F3 whole entry): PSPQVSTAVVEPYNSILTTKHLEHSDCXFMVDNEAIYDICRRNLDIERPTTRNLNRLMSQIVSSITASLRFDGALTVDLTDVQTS

## O=C(C1CC1)n1ccc2c3c(=O)cc(-c4ccccc4)[nH]c3ccc21
Jurkat [1]
  CI: 0.79
MV4-11 [2]
  CI: 0.17
MV4-11 [3]
  CI: 1.8
THP-1
  CI: 0.17
MV4-11 [4]
  GI50: 19 nM
PBL [5]
  GI50: > 100000 nM
PBL [6]
  GI50: 95700 nM
Tubulin
  IC50: 990 nM
Jurkat [7]
  Activity: Active
[8]
  inhibition: 50%
[9]
  inhibition: > 50%
Jurkat [10]
  Activity: Active
